According to ChEMBL document CHEMBL3421541, “Benzaldehyde Schiff bases regulation to the metabolism, hemolysis, and virulence genes expression in vitro and their structure-microbicidal activity relationship” (2015):
Values after ≈ are worked out from the molar mass of the structure shown. Active and inactive are the calls of the source.

Tests used:
[1] = tested on: Escherichia coli; assay: Antibacterial activity against Escherichia coli assessed as growth inhibition at 100 umol/L after 8 hrs by ELISA plate reader analysis relative to control; type: functional; conditions: read-out: GI
Method in brief: (§1)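 Bacteria were seeded at 1×10^5 CFU/mL in LB, and compound was added to 100 µmol/L final. Compounds came from DMSO stock, with DMSO ≤1% (v/v) final. Cultures were shaken at 37 °C for 8 h and read at OD450. Inhibition % = (OD vehicle control − OD sample)/OD vehicle control × 100. Values are the mean of three independent experiments.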

[2] = tested on: Bacillus subtilis; assay: Antibacterial activity against Bacillus subtilis assessed as growth inhibition at 100 umol/L after 8 hrs by ELISA plate reader analysis relative to control; type: functional; conditions: read-out: GI; method in brief: as §1
[3] = tested on: Escherichia coli; assay: Antibacterial activity against Escherichia coli assessed as lowest concentration required to reduce growth by 1% after 8 hrs by ELISA plate reader analysis relative to control; type: functional
Method in brief: (§2)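 MBC was found by broth microdilution. Inocula of 1×10^5 CFU/mL in LB were shaken at 37 °C with a series of compound concentrations, then read at OD450. MBC was defined as the lowest concentration reducing growth by 1% versus the inoculum control. Three independent experiments were run.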

[4] = tested on: Escherichia coli; assay: Downregulation of cysB gene expression in Escherichia coli at 50 umol/L after 8 hrs by real-time RT-PCR analysis relative to control; type: functional, organism-based
Method in brief: (§3)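 E. coli at 2×10^7 CFU/mL in LB was exposed to 50 µmol/L compound, or LB alone, for 8 h at 37 °C. Total RNA was then analysed by TaqMan real-time RT-PCR or semi-quantitative RT-PCR. Transcripts were normalised to gapA. Fold change is relative to time-matched medium-only cultures.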

[5] = tested on: Escherichia coli; assay: Downregulation of cysB gene expression in Escherichia coli at 50 umol/L after 8 hrs by semi-quantitative RT-PCR analysis relative to control; type: functional, organism-based; method in brief: as §3
[6] = tested on: Escherichia coli; assay: Downregulation of acrA gene expression in Escherichia coli at 50 umol/L after 8 hrs by real-time RT-PCR analysis relative to control; type: functional, organism-based; method in brief: as §3
[7] = tested on: Escherichia coli; assay: Downregulation of acrA gene expression in Escherichia coli at 50 umol/L after 8 hrs by semi-quantitative RT-PCR analysis relative to control; type: functional, organism-based; method in brief: as §3
[8] = tested on: Escherichia coli; assay: Downregulation of tsh gene expression in Escherichia coli at 50 umol/L after 8 hrs by real-time RT-PCR analysis relative to control; type: functional, organism-based; method in brief: as §3
[9] = tested on: Escherichia coli; assay: Downregulation of IroD gene expression in Escherichia coli at 50 umol/L after 8 hrs by real-time RT-PCR analysis relative to control; type: functional, organism-based; method in brief: as §3
[10] = tested on: Escherichia coli; assay: Downregulation of tsh gene expression in Escherichia coli at 50 umol/L after 8 hrs by semi-quantitative RT-PCR analysis relative to control; type: functional, organism-based; method in brief: as §3
[11] = tested on: Escherichia coli; assay: Downregulation of IroD gene expression in Escherichia coli at 50 umol/L after 8 hrs by semi-quantitative RT-PCR analysis relative to control; type: functional, organism-based; method in brief: as §3
[12] = tested on: Staphylococcus aureus; assay: Antibacterial activity against Staphylococcus aureus assessed as growth inhibition at 100 umol/L after 8 hrs by ELISA plate reader analysis relative to control; type: functional; conditions: read-out: GI; method in brief: as §1
[13] = tested on: Bacillus subtilis; assay: Antibacterial activity against Bacillus subtilis assessed as lowest concentration required to reduce growth by 1% after 8 hrs by ELISA plate reader analysis relative to control; type: functional; method in brief: as §2
[14] = tested on: Bacillus subtilis; assay: Downregulation of yqhC gene expression in Bacillus subtilis at 50 umol/L after 8 hrs by real-time RT-PCR analysis relative to control; type: functional, organism-based
Method in brief: (§4)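 B. subtilis ATCC 6051 at 2×10^7 CFU/mL in LB was exposed to 50 µmol/L compound, or LB alone, for 8 h at 37 °C. Total RNA was analysed by TaqMan real-time RT-PCR or semi-quantitative RT-PCR, normalised to 16sRNA. Fold change is versus time-matched medium-only cultures, with data pooled from three experiments.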

[15] = tested on: Bacillus subtilis; assay: Downregulation of yqhC gene expression in Bacillus subtilis at 50 umol/L after 8 hrs by semi-quantitative RT-PCR analysis relative to control; type: functional, organism-based; method in brief: as §4
[16] = tested on: Bacillus subtilis; assay: Downregulation of yhdP gene expression in Bacillus subtilis at 50 umol/L after 8 hrs by real-time RT-PCR analysis relative to control; type: functional, organism-based; method in brief: as §4
[17] = tested on: Bacillus subtilis; assay: Downregulation of yhdP gene expression in Bacillus subtilis at 50 umol/L after 8 hrs by semi-quantitative RT-PCR analysis relative to control; type: functional, organism-based; method in brief: as §4
[18] = tested on: Bacillus subtilis; assay: Downregulation of yhdT gene expression in Bacillus subtilis at 50 umol/L after 8 hrs by real-time RT-PCR analysis relative to control; type: functional, organism-based; method in brief: as §4
[19] = tested on: Bacillus subtilis; assay: Downregulation of yhdT gene expression in Bacillus subtilis at 50 umol/L after 8 hrs by semi-quantitative RT-PCR analysis relative to control; type: functional, organism-based; method in brief: as §4
[20] = tested on: Bacillus subtilis; assay: Downregulation of yqhB gene expression in Bacillus subtilis at 50 umol/L after 8 hrs by real-time RT-PCR analysis relative to control; type: functional, organism-based; method in brief: as §4
[21] = tested on: Bacillus subtilis; assay: Downregulation of yqhB gene expression in Bacillus subtilis at 50 umol/L after 8 hrs by semi-quantitative RT-PCR analysis relative to control; type: functional, organism-based; method in brief: as §4
[22] = tested on: Bacillus subtilis; assay: Downregulation of yugS gene expression in Bacillus subtilis at 50 umol/L after 8 hrs by real-time RT-PCR analysis relative to control; type: functional, organism-based; method in brief: as §4
[23] = tested on: Bacillus subtilis; assay: Downregulation of yugS gene expression in Bacillus subtilis at 50 umol/L after 8 hrs by semi-quantitative RT-PCR analysis relative to control; type: functional, organism-based; method in brief: as §4
[24] = tested on: Staphylococcus aureus; assay: Antibacterial activity against Staphylococcus aureus assessed as lowest concentration required to reduce growth by 1% after 8 hrs by ELISA plate reader analysis relative to control; type: functional; method in brief: as §2
[25] = tested on: Staphylococcus aureus; assay: Upregulation of hla gene expression in Staphylococcus aureus at 50 umol/L after 8 hrs by real-time RT-PCR analysis relative to control; type: functional, organism-based
Method in brief: as §4, with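 “S. aureus” for “B. subtilis”, “25923” for “6051”, “gyrB.” for “16sRNA.”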

[26] = tested on: Staphylococcus aureus; assay: Upregulation of hla gene expression in Staphylococcus aureus at 50 umol/L after 8 hrs by semi-quantitative RT-PCR analysis relative to control; type: functional, organism-based
Method in brief: as §4, with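 “S. aureus” for “B. subtilis”, “25923” for “6051”, “gyrB.” for “16sRNA.”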

[27] = tested on: Staphylococcus aureus; assay: Upregulation of sbi gene expression in Staphylococcus aureus at 50 umol/L after 8 hrs by real-time RT-PCR analysis relative to control; type: functional, organism-based
Method in brief: as §4, with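 “S. aureus” for “B. subtilis”, “25923” for “6051”, “gyrB.” for “16sRNA.”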

[28] = tested on: Staphylococcus aureus; assay: Upregulation of sbi gene expression in Staphylococcus aureus at 50 umol/L after 8 hrs by semi-quantitative RT-PCR analysis relative to control; type: functional, organism-based
Method in brief: as §4, with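 “S. aureus” for “B. subtilis”, “25923” for “6051”, “gyrB.” for “16sRNA.”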

[29] = tested on: Staphylococcus aureus; assay: Downregulation of mecA gene expression in Staphylococcus aureus at 50 umol/L after 8 hrs by real-time RT-PCR analysis relative to control; type: functional
Method in brief: as §4, with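 “S. aureus” for “B. subtilis”, “25923” for “6051”, “gyrB.” for “16sRNA.”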

[30] = tested on: Staphylococcus aureus; assay: Downregulation of mecA gene expression in Staphylococcus aureus at 50 umol/L after 8 hrs by semi-quantitative RT-PCR analysis relative to control; type: functional
Method in brief: as §4, with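 “S. aureus” for “B. subtilis”, “25923” for “6051”, “gyrB.” for “16sRNA.”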

[31] = tested on: Escherichia coli; assay: Upregulation of cysB gene expression in Escherichia coli at 50 umol/L after 8 hrs by real-time RT-PCR analysis relative to control; type: functional, organism-based; method in brief: as §3
[32] = tested on: Escherichia coli; assay: Upregulation of cysB gene expression in Escherichia coli at 50 umol/L after 8 hrs by semi-quantitative RT-PCR analysis relative to control; type: functional, organism-based; method in brief: as §3
[33] = tested on: Escherichia coli; assay: Upregulation of acrA gene expression in Escherichia coli at 50 umol/L after 8 hrs by real-time RT-PCR analysis relative to control; type: functional, organism-based; method in brief: as §3
[34] = tested on: Escherichia coli; assay: Upregulation of acrA gene expression in Escherichia coli at 50 umol/L after 8 hrs by semi-quantitative RT-PCR analysis relative to control; type: functional, organism-based; method in brief: as §3
[35] = tested on: Staphylococcus aureus; assay: Downregulation of saeR gene expression in Staphylococcus aureus at 50 umol/L after 8 hrs by real-time RT-PCR analysis relative to control; type: functional, organism-based
Method in brief: as §4, with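 “S. aureus” for “B. subtilis”, “25923” for “6051”, “gyrB.” for “16sRNA.”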

[36] = tested on: Staphylococcus aureus; assay: Downregulation of saeR gene expression in Staphylococcus aureus at 50 umol/L after 8 hrs by semi-quantitative RT-PCR analysis relative to control; type: functional, organism-based
Method in brief: as §4, with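 “S. aureus” for “B. subtilis”, “25923” for “6051”, “gyrB.” for “16sRNA.”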

O=C(COc1ccc(Cl)cc1)N/N=C/c1cc(Br)ccc1O
inhibition of growth at 100 µM [1]: 73.2%
inhibition of growth at 100 µM [2]: 15.9%
MBC [3]: 18.4 µM (≈ 7.06 µg/mL)
Activity [4]: Active
Activity [5]: Active
Activity [6]: Active
Activity [7]: Active
Activity [8]: Active
Activity [9]: Active
Activity [10]: Active
Activity [11]: Active

O=C(COc1ccc(Cl)cc1)N/N=C/c1ccccc1O
inhibition of growth at 100 µM [1]: 0.23%

O=C(COc1ccc(Cl)cc1)N/N=C/c1cc([N+](=O)[O-])ccc1O
inhibition of growth at 100 µM [2]: 96.4%
inhibition of growth at 100 µM [12]: 1.39%
MBC [13]: 2.8 µM (≈ 0.979 µg/mL)
Activity [14]: Active
Activity [15]: Active
Activity [16]: Active
Activity [17]: Active
Activity [18]: Active
Activity [19]: Active
Activity [20]: Active
Activity [21]: Active
Activity [22]: Active
Activity [23]: Active

O=C(O)[C@H](Cc1ccc(O)cc1)/N=C/c1ccccc1O
inhibition of growth at 100 µM [1]: 96%
inhibition of growth at 100 µM [2]: 4.38%
MBC [3]: 1.6 µM (≈ 0.456 µg/mL)
Activity [4]: Active
Activity [5]: Active
Activity [8]: Active
Activity [9]: Active
Activity [10]: Active
Activity [11]: Active

O=C(COc1ccc(Cl)cc1)N/N=C/c1ccc(OCc2ccccc2)c(OCc2ccccc2)c1
inhibition of growth at 100 µM [1]: 17.6%
inhibition of growth at 100 µM [2]: 6.21%
inhibition of growth at 100 µM [12]: 99.5%
MBC [24]: 1.4 µM (≈ 0.701 µg/mL)
Activity [25]: Active
Activity [26]: Active
Activity [27]: Active
Activity [28]: Active
fold change (FC) [29]: 2
fold change (FC) [30]: 2

O=C(COc1ccc(Cl)cc1)N/N=C/c1cc(Cl)ccc1O
inhibition of growth at 100 µM [1]: 3.08%
inhibition of growth at 100 µM [2]: 83.2%
MBC [13]: 10.8 µM (≈ 3.66 µg/mL)
Activity [14]: Active
Activity [15]: Active
Activity [16]: Active
Activity [17]: Active
Activity [18]: Active
Activity [19]: Active
Activity [20]: Active
Activity [21]: Active
Activity [22]: Active
Activity [23]: Active

O=C(N/N=C/c1cc(Br)ccc1O)c1ccncc1
inhibition of growth at 100 µM [1]: 95.8%
MBC [3]: 3.2 µM (≈ 1.02 µg/mL)
Activity [31]: Active
Activity [32]: Active
Activity [33]: Active
Activity [34]: Active
Activity [8]: Active
Activity [9]: Active
Activity [10]: Active
Activity [11]: Active

CC(C)(C)c1cc(/C=N/NC(=O)c2ccncc2)c(O)c(C(C)(C)C)c1
inhibition of growth at 100 µM [1]: 13.4%
inhibition of growth at 100 µM [12]: 95.5%
MBC [24]: 3.1 µM (≈ 1.1 µg/mL)
Activity [25]: Active
Activity [26]: Active
fold change (FC) [29]: 2
fold change (FC) [30]: 2
Activity [35]: Active
Activity [36]: Active

COc1ccc(CC(=O)N/N=C/c2cc([N+](=O)[O-])ccc2O)cc1
inhibition of growth at 100 µM [1]: 5.57%
